Source: paper PMC3018326 (Proteins, 2010)

Target: T1, TcFPPS (Trypanosoma cruzi, UniProt Q95WL3)
T1 sequence (Q95WL3 1-362): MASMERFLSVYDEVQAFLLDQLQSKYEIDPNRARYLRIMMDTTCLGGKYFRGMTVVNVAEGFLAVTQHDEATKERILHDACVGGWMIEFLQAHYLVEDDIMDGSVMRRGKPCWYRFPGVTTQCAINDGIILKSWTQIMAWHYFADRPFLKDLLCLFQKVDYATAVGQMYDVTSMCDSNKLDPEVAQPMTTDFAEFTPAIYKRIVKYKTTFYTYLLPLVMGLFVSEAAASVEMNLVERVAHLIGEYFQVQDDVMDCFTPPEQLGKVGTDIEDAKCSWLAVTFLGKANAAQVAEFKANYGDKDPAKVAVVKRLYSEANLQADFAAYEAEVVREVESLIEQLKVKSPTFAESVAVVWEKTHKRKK
Test: isothermal titration calorimetry, two-sequential-site fit
Format: binding
How it was run: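 TcFPPS carried an N-terminal His-tag, was expressed in E. coli BL21(DE3), and was purified by Ni-affinity and gel filtration. Protein at 22.5 μM was dialyzed into 20 mM HEPES pH 7.5, 1 M NaCl, 2 mM MgCl2, 2 mM TCEP. Test compound at 250 μM in the same buffer was injected (10 μL) every 300 s at 26°C. Dilution heats were subtracted and the first injection excluded. Isotherms were fitted to a two-sequential-site model.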

Going from `O=P(O)(O)C(O)(Cn1ccnc1)P(=O)(O)O` [91B, zoledronate] to `O=P(O)(O)C(O)(Cc1cccnc1)P(=O)(O)O` [Ris, risedronate], the Kd rises from 0.0286 µM to 0.0667 µM (2.3-fold). The first binds more tightly here.

For `O=P(O)(O)C(O)(Cc1cnc2ccccn12)P(=O)(O)O` [261A, minodronate], the Kd was 0.0109 µM.
